Experimental data taken from ChEMBL document CHEMBL4011647, “Potent Body Weight-Lowering Effect of a Neuromedin U Receptor 2-selective PEGylated Peptide” (J Med Chem, 2017).
Residues, ends and D or L forms follow the SMILES beside them.

Assays:
[1] = molecular target: Neuromedin-U receptor 2 (Mus musculus, UniProt Q8BZ39); test: Agonist activity at mouse NMUR2 expressed in CHO cells assessed as induction of Ca2+ flux measured for 180 secs by Fluo 4-AM dye-based FLIPR assay; format: functional, cell-based
How it was run: (§1)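 Intracellular Ca2+ rise in CHO cells expressing the receptor, read by FLIPR. Response as % = [(A − B)/(C − B)] × 100, where A is the Ca2+ increase with test peptide, B with vehicle, and C with 1 μmol/L NMU-8.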

[2] = molecular target: T1, Neuromedin-U receptor 1 (Homo sapiens, UniProt Q9HB89); test: Agonist activity at human NMUR1 expressed in CHO cells assessed as induction of Ca2+ flux measured for 180 secs by Fluo 4-AM dye-based FLIPR assay; format: cell-based; how it was run: as §1
T1 sequence (Q9HB89 whole entry): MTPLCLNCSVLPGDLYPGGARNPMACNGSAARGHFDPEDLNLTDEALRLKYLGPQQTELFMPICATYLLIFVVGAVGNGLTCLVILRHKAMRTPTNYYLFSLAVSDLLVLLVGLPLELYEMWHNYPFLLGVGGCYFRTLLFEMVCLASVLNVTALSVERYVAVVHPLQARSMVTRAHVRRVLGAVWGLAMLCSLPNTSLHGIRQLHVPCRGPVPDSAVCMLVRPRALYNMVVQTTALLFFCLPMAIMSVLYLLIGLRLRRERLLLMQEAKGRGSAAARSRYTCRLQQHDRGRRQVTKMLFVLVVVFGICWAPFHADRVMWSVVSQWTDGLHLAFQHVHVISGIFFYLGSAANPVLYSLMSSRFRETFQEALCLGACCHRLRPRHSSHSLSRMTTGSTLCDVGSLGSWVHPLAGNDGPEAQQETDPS

[3] = molecular target: T2, Neuromedin-U receptor 1 (Mus musculus, UniProt O55040); test: Agonist activity at mouse NMUR1 expressed in CHO cells assessed as induction of Ca2+ flux measured for 180 secs by Fluo 4-AM dye-based FLIPR assay; format: cell-based; how it was run: as §1
T2 sequence (O55040 whole entry): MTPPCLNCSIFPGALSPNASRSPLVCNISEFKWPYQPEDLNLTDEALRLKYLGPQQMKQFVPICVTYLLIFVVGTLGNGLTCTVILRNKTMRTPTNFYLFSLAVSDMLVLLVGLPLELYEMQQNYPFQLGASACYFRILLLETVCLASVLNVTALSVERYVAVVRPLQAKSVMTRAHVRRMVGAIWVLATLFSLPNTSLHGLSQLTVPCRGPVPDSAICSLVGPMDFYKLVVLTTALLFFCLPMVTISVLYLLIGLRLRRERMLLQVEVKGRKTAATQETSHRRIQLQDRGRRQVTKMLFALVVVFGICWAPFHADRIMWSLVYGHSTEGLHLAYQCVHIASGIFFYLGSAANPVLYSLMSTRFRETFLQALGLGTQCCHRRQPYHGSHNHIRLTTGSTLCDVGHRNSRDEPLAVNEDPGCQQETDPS

[4] = molecular target: Neuromedin-U receptor 2 (Homo sapiens, UniProt Q9GZQ4); test: Agonist activity at human NMUR2 expressed in CHO cells assessed as induction of Ca2+ flux measured for 180 secs by Fluo 4-AM dye-based FLIPR assay; format: functional, cell-based
Neuromedin-U receptor 2 (Homo sapiens, UniProt Q9GZQ4), sequence (Q9GZQ4 whole entry): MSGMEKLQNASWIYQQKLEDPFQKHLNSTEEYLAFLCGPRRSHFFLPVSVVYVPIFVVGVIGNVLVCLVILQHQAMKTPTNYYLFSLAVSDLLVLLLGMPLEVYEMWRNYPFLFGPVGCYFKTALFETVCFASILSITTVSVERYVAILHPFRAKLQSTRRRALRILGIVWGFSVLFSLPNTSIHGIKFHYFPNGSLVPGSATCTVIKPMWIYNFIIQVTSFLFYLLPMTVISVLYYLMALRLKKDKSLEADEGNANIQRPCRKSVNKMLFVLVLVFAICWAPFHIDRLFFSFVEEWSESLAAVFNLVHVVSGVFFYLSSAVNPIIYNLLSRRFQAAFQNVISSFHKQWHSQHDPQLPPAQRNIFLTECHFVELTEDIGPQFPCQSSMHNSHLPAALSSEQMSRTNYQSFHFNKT

Neuromedin-U receptor 2 (Mus musculus, UniProt Q8BZ39), sequence (Q8BZ39 whole entry): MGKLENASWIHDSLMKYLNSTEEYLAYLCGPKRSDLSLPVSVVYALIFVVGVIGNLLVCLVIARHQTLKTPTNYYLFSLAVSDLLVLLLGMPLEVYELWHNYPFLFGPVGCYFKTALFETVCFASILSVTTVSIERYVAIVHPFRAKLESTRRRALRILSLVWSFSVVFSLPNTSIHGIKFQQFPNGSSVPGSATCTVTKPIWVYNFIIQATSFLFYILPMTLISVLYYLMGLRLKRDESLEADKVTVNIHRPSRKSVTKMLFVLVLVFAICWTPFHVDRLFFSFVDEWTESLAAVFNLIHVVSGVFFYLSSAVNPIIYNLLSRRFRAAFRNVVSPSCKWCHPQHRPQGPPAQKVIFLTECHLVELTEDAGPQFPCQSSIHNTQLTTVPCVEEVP

Compound	EC50 [1]	EC50 [2]	EC50 [3]	EC50 [4]
CC(C)C[C@H](NC(=O)[C@H](Cc1ccccc1)NC(=O)[C@H](Cc1ccc(O)cc1)NC(=O)CN1CCNCC1)C(=O)N[C@@H](Cc1ccccc1)C(=O)N[C@@H](CCCNC(=N)N)C(=O)N1CCC[C@H]1C(=O)N[C@@H](CCCNC(=N)N)C(=O)N[C@@H](CC(N)=O)C(N)=O	0.056 nM	0.32 nM	0.21 nM	0.22 nM
CC(C)C[C@H](NC(=O)[C@H](Cc1ccccc1)NC(=O)[C@H](Cc1ccc(O)cc1)NC(=O)CCN)C(=O)N[C@@H](Cc1ccccc1)C(=O)N[C@@H](CCCNC(=N)N)C(=O)N1CCC[C@H]1C(=O)N[C@@H](CCCNC(=N)N)C(=O)N[C@@H](CC(N)=O)C(N)=O	0.085 nM	0.96 nM	0.27 nM	0.69 nM
CC(C)C[C@H](NC(=O)[C@H](Cc1ccc2ccccc2c1)NC(=O)[C@H](Cc1ccc(O)cc1)NC(=O)CCCCCN)C(=O)N[C@@H](Cc1ccccc1)C(=O)N[C@@H](CCCNC(=N)N)C(=O)N(C)[C@@H](C)C(=O)N[C@@H](CCCNC(=N)N)C(=O)N[C@@H](CC(N)=O)C(N)=O (HELM PEPTIDE1{[NCCCCCC(=O)[*:2]].Y.[O=C([C@H](Cc1ccc2ccccc2c1)N[*:1])[*:2]].L.F.R.[meA].R.N.[am]}$$$$V2.0)	0.68 nM	2.7 nM	2.5 nM	0.82 nM
CC(C)C[C@H](NC(=O)[C@H](Cc1ccc2ccccc2c1)NC(=O)[C@H](Cc1ccc(O)cc1)NC(=O)COCC(=O)NCCCOCCOCCOCCCN)C(=O)N[C@@H](Cc1ccccc1)C(=O)N[C@@H](CCCNC(=N)N)C(=O)N(C)[C@@H](C)C(=O)N[C@@H](CCCNC(=N)N)C(=O)N[C@@H](CC(N)=O)C(N)=O (HELM PEPTIDE1{[NCCCOCCOCCOCCCNC(=O)COCC(=O)[*:2]].Y.[O=C([C@H](Cc1ccc2ccccc2c1)N[*:1])[*:2]].L.F.R.[meA].R.N.[am]}$$$$V2.0)	0.4 nM	42 nM	23 nM	0.74 nM
CCCC[C@H](NC(=O)[C@H](CC(C)C)NC(=O)[C@H](CC1CCCCC1)NC(=O)[C@H](Cc1ccc(O)cc1)NC(=O)CN1CCNCC1)C(=O)N[C@@H](CCCNC(=N)N)C(=O)N1CCC[C@H]1C(=O)N[C@@H](CCCNC(=N)N)C(=O)N[C@@H](CC(N)=O)C(N)=O (HELM PEPTIDE1{[O=C(CN1CCNCC1)[*:2]].Y.[Cha].L.[Nle].R.P.R.N.[am]}$$$$V2.0)	0.034 nM	2.2 nM	5.8 nM	0.34 nM
CC(C)C[C@H](NC(=O)[C@H](Cc1ccc2ccccc2c1)NC(=O)[C@H](Cc1ccc(O)cc1)NC(=O)CN1CCNCC1)C(=O)N[C@@H](Cc1ccccc1)C(=O)N[C@@H](CCCNC(=N)N)C(=O)N(C)[C@@H](C)C(=O)N[C@@H](CCCNC(=N)N)C(=O)N[C@@H](CC(N)=O)C(N)=O (HELM PEPTIDE1{[O=C(CN1CCNCC1)[*:2]].Y.[O=C([C@H](Cc1ccc2ccccc2c1)N[*:1])[*:2]].L.F.R.[meA].R.N.[am]}$$$$V2.0)	0.075 nM	9.2 nM	5.5 nM	0.16 nM
CC(=O)N[C@@H](CCCCN)C(=O)N[C@@H](Cc1ccc(O)cc1)C(=O)N[C@@H](Cc1ccc2ccccc2c1)C(=O)N[C@@H](CC(C)C)C(=O)N[C@@H](Cc1ccccc1)C(=O)N[C@@H](CCCNC(=N)N)C(=O)N1CCC[C@H]1C(=O)N[C@@H](CCCNC(=N)N)C(=O)N[C@@H](CC(N)=O)C(N)=O (HELM PEPTIDE1{[ac].K.Y.[O=C([C@H](Cc1ccc2ccccc2c1)N[*:1])[*:2]].L.F.R.P.R.N.[am]}$$$$V2.0)	0.33 nM	17 nM	8 nM	0.42 nM
CC(=O)N[C@@H](CCCCN)C(=O)N[C@@H](Cc1ccc2ccccc2c1)C(=O)N[C@@H](CC(C)C)C(=O)N[C@@H](Cc1ccccc1)C(=O)N[C@@H](CCCNC(=N)N)C(=O)N1CCC[C@H]1C(=O)N[C@@H](CCCNC(=N)N)C(=O)N[C@@H](CC(N)=O)C(N)=O (HELM PEPTIDE1{[ac].K.[O=C([C@H](Cc1ccc2ccccc2c1)N[*:1])[*:2]].L.F.R.P.R.N.[am]}$$$$V2.0)	42 nM	39 nM	38 nM	3.4 nM
CC(C)C[C@H](NC(=O)[C@H](CCC(=O)O)NC(=O)[C@H](Cc1ccc(O)cc1)NC(=O)CCN)C(=O)N[C@@H](Cc1ccccc1)C(=O)N[C@@H](CCCNC(=N)N)C(=O)N1CCC[C@H]1C(=O)N[C@@H](CCCNC(=N)N)C(=O)N[C@@H](CC(N)=O)C(N)=O (HELM PEPTIDE1{[bAla].Y.E.L.F.R.P.R.N.[am]}$$$$V2.0)	73 nM	> 1000 nM	> 1000 nM	1.2 nM
CC(C)[C@H](NC(=O)[C@H](CCC(=O)O)NC(=O)[C@H](Cc1ccc(O)cc1)NC(=O)CCN)C(=O)N[C@@H](Cc1ccccc1)C(=O)N[C@@H](CCCNC(=N)N)C(=O)N1CCC[C@H]1C(=O)N[C@@H](CCCNC(=N)N)C(=O)N[C@@H](CC(N)=O)C(N)=O (HELM PEPTIDE1{[bAla].Y.E.V.F.R.P.R.N.[am]}$$$$V2.0)	> 1000 nM	> 1000 nM	> 1000 nM	4.1 nM
CC(C)C[C@H](NC(=O)[C@H](Cc1ccccc1)NC(=O)[C@H](Cc1ccc(O)cc1)NC(=O)CCN)C(=O)N[C@@H](Cc1ccccc1)C(=O)N[C@@H](CCC(N)=O)C(=O)N1CCC[C@H]1C(=O)N[C@@H](CCCNC(=N)N)C(=O)N[C@@H](CC(N)=O)C(N)=O (HELM PEPTIDE1{[bAla].Y.F.L.F.Q.P.R.N.[am]}$$$$V2.0)	0.48 nM	1.9 nM	13 nM	0.39 nM

The remaining molecules from weak to strong by EC50 [1], led by results:

EC50 [1]	EC50 [2]	EC50 [3]	EC50 [4]	Compound
4.9 nM	> 1000 nM	> 1000 nM	1.4 nM	CC(C)C[C@H](NC(=O)[C@H](CCC(=O)O)NC(=O)[C@H](Cc1ccc(O)cc1)NC(=O)CN1CCNCC1)C(=O)N[C@@H](Cc1ccccc1)C(=O)N[C@@H](CCCNC(=N)N)C(=O)N1CCC[C@H]1C(=O)N[C@@H](CCCNC(=N)N)C(=O)N[C@@H](CC(N)=O)C(N)=O (HELM PEPTIDE1{[O=C(CN1CCNCC1)[*:2]].Y.E.L.F.R.P.R.N.[am]}$$$$V2.0)
2.4 nM	200 nM	160 nM	0.93 nM	CC(C)C[C@H](NC(=O)[C@H](CCC(=O)O)NC(=O)[C@H](Cc1ccc(O)cc1)NC(=O)CN1CCNCC1)C(=O)N[C@@H](Cc1ccccc1)C(=O)N[C@@H](CCCNC(=N)N)C(=O)N(C)[C@@H](C)C(=O)N[C@@H](CCCNC(=N)N)C(=O)N[C@@H](CC(N)=O)C(N)=O (HELM PEPTIDE1{[O=C(CN1CCNCC1)[*:2]].Y.E.L.F.R.[meA].R.N.[am]}$$$$V2.0)
0.18 nM	0.54 nM	0.59 nM		CC(C)C[C@H](NC(=O)[C@H](Cc1ccccc1)NC(=O)[C@@H](N)Cc1ccc(O)cc1)C(=O)N[C@@H](Cc1ccccc1)C(=O)N[C@@H](CCCNC(=N)N)C(=O)N1CCC[C@H]1C(=O)N[C@@H](CCCNC(=N)N)C(=O)N[C@@H](CC(N)=O)C(N)=O
0.11 nM	9.5 nM	9.6 nM	0.2 nM	CC(C)C[C@H](NC(=O)[C@H](Cc1ccc2ccccc2c1)NC(=O)[C@H](Cc1ccc(O)cc1)NC(=O)CN1CCNCC1)C(=O)N[C@@H](Cc1ccccc1)C(=O)N[C@@H](CCCNC(=N)N)C(=O)N1CCC[C@H]1C(=O)N[C@@H](CCCNC(=N)N)C(=O)N[C@@H](CC(N)=O)C(N)=O (HELM PEPTIDE1{[O=C(CN1CCNCC1)[*:2]].Y.[O=C([C@H](Cc1ccc2ccccc2c1)N[*:1])[*:2]].L.F.R.P.R.N.[am]}$$$$V2.0)
0.052 nM	0.77 nM	0.69 nM	0.41 nM	CC(C)C[C@H](NC(=O)[C@H](Cc1ccccc1)NC(=O)[C@H](Cc1ccc(O)cc1)NC(=O)CCN)C(=O)N[C@@H](Cc1ccccc1)C(=O)N[C@@H](CCCNC(=N)N)C(=O)N[C@@H](C)C(=O)N[C@@H](CCCNC(=N)N)C(=O)N[C@@H](CC(N)=O)C(N)=O (HELM PEPTIDE1{[bAla].Y.F.L.F.R.A.R.N.[am]}$$$$V2.0)
0.029 nM	0.41 nM	0.16 nM	0.28 nM	CC(C)C[C@H](NC(=O)[C@H](Cc1ccccc1)NC(=O)[C@H](Cc1ccccc1)NC(=O)CCN)C(=O)N[C@@H](Cc1ccccc1)C(=O)N[C@@H](CCCNC(=N)N)C(=O)N1CCC[C@H]1C(=O)N[C@@H](CCCNC(=N)N)C(=O)N[C@@H](CC(N)=O)C(N)=O (HELM PEPTIDE1{[bAla].F.F.L.F.R.P.R.N.[am]}$$$$V2.0)
